From ChEMBL document CHEMBL4610058, “Mariannamides A and B, new cyclic octapeptides isolated from Mariannaea elegans NBRC102301” (2020) come the findings set out here.

For experiment [1], the system named is C2C12. The experiment in a line: Upregulation of SIRT1 mRNA expression in mouse C2C12 cells at 50 uM measured after 24 hrs by qRT-PCR analysis. Format: functional, cell-based. The essentials: (§1)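 C2C12 seeded at 2×10^5 cells/well, grown to 90% confluence, then differentiated 2 days in DMEM with 2% horse serum. Treated 24 h with compound (10–50 µM), DMSO, or resveratrol 50 µM (positive control). SIRT1 mRNA measured by qRT-PCR (40 cycles, 95/60 °C), GAPDH reference, ΔΔCt vs DMSO. Triplicate; mean ± S.E.M.; one-way ANOVA with Tukey.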
(Real-time PCR tracks product formation cycle by cycle.)

The next experiment relates to Cryptococcus neoformans. The experiment in a line: Antimicrobial activity against Cryptococcus neoformans IFM 40215 assessed as diameter of inhibition zone measured after 24 hrs by disc diffusion assay. It is filed as functional. The method in brief: (§2)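 Yeasts pre-cultured on YPD agar at 37 °C for 24 h, suspended in Mueller Hinton broth and adjusted to 0.5 McFarland. 6 mm discs carrying 2 µg compound (20 µL) laid on Mueller Hinton agar spread with the fungal suspension, then incubated 37 °C for 24 h. Zone diameter read including the disc. 5% DMSO discs as negative control. Triplicate.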

In experiment [2] the test system is C2C12. The experiment in a line: Upregulation of SIRT1 mRNA expression in mouse C2C12 cells at 50 uM measured after 24 hrs by qRT-PCR analysis relative to control. It is filed as functional. The method in brief:
as §1

A further experiment deals with Escherichia coli. Briefly: Antimicrobial activity against Escherichia coli U541 assessed as diameter of inhibition zone measured after 24 hrs by disc diffusion assay. It is filed as functional. The essentials:
(§3)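 Bacteria grown in Mueller Hinton broth at 37 °C for 24 h and adjusted to 0.5 McFarland. 6 mm paper discs loaded with 2 µg compound (20 µL) placed on Mueller Hinton agar spread with the suspension, then incubated 37 °C for 24 h. Inhibition-zone diameter measured including the disc. Blank 5% DMSO discs as negative control. Triplicate.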
On the technique in general: Agar diffusion results depend on both activity and mobility in agar.

Another experiment deals with Candida parapsilosis. Briefly: Antimicrobial activity against Candida parapsilosis IFM 40218 measured after 24 hrs by disc diffusion method. It is filed as functional, organism-based. The method in brief:
as §2

For the next experiment, the system named is [Candida] auris. The experiment in a line: Antimicrobial activity against Candida auris JCM 15448 measured after 24 hrs by disc diffusion method. Format: functional, organism-based. As to conditions: Candidozyma auris. The method in brief:
as §2

Another experiment deals with Nakaseomyces glabratus. The experiment in a line: Antimicrobial activity against Candida glabrata IFM 40217 measured after 24 hrs by disc diffusion method. Format: functional, organism-based. The essentials:
as §2

For a further experiment, the system named is Bacillus subtilis. Briefly: Antimicrobial activity against Bacillus subtilis HA101 measured after 24 hrs by disc diffusion method. It is filed as functional, organism-based. The method in brief:
as §3

In experiment [3] the test system is Meyerozyma guilliermondii. Briefly: Antimicrobial activity against Candida guilliermondii TIMM 0260 measured after 24 hrs by disc diffusion method. It is filed as functional, organism-based. The method in brief: as §2
The subject of the next experiment is Candida albicans. The experiment in a line: Antimicrobial activity against Candida albicans IFM 40213 measured after 24 hrs by disc diffusion method. It is filed as functional, organism-based. The method in brief:
as §2

In another experiment the test system is Enterococcus faecalis. The experiment in a line: Antimicrobial activity against Enterococcus faecalis JCM7783 measured after 24 hrs by disc diffusion method. Format: functional, organism-based. The essentials: as §3
The next experiment has as its system Staphylococcus aureus. Briefly: Antimicrobial activity against methicillin-resistant Staphylococcus aureus N315 measured after 24 hrs by disc diffusion method. Format: functional, organism-based. The method in brief: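 Disc diffusion on Müller Hinton agar. MRSA N315 grown in Müller Hinton broth at 37 °C for 24 h, then adjusted to McFarland 0.5. Sterile 6 mm paper discs loaded with 20 µL (2 µg) of compound. Incubation at 37 °C for 24 h. Read-out is inhibition zone diameter including the disc. Negative control was discs with 5% DMSO. Triplicate; mean ± S.E.M.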

The source made the active and inactive calls. No cut-off for these calls is given here. Where a SMILES comes first, the peptide text is derived from it.

Consider `Oc1ccc(/C=C/c2cc(O)cc(O)c2)cc1`, for which the outcome with C2C12 [1] was Active.
With `CC[C@H](C)[C@@H]1NC(=O)[C@H](C(C)C)NC(=O)[C@@H]2CCCN2C(=O)[C@H]([C@@H](C)CC)NC(=O)[C@H](CC(C)C)NC(=O)[C@@H]2CCCN2C(=O)[C@@H]2CCCN2C(=O)[C@H](CC(C)C)NC1=O` (cyclo(ILPPLIPV)), the “diameter of the inhibition zone (DIZ)” value was 7.7 mm with Cryptococcus neoformans and 9.4 mm in the experiment on Escherichia coli. The “fold change (FC)” value in the experiment on C2C12 [2] is recorded as 1.5.
In the case of `CC[C@H](C)[C@@H]1NC(=O)[C@H](CC(C)C)NC(=O)[C@@H]2CCCN2C(=O)[C@@H]2CCCN2C(=O)[C@H](CC(C)C)NC(=O)[C@H](C(C)C)NC(=O)[C@H](C(C)C)NC(=O)[C@@H]2CCCN2C1=O` (cyclo(IPVVLPPL)), the result (in the experiment on Candida parapsilosis; in experiment [Candida] auris; in the experiment on Nakaseomyces glabratus; in the experiment on Cryptococcus neoformans; in the experiment on Bacillus subtilis; in [3]) was inactive. In addition, the outcome in the experiment with Candida albicans, with Enterococcus faecalis, in the experiment on Escherichia coli and in the experiment on Staphylococcus aureus was inactive.
